# Test results: the M2OR odorant receptor database
# Legend:
# Conditions in all cases: stereoisomer not certain
# UniProt Q8VG27 = molecular target: T1, UniProt Q8VG27
# T1 sequence (whole entry): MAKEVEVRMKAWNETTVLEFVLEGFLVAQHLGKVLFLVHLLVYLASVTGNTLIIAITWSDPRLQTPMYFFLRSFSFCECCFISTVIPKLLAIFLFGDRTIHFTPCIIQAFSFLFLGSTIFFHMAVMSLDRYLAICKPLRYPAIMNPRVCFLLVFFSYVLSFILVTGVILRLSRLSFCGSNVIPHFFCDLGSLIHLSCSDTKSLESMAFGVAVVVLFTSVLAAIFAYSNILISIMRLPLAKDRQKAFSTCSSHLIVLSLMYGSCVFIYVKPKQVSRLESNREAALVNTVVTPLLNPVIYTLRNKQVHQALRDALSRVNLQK
# In short: (§1)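 Each receptor–molecule pair is labelled responsive or non-responsive (inactive) according to whether the original authors judged the measured signal statistically different from baseline. The data were taken from the main text and supplementary material of published papers and checked for typos and inconsistencies. Assay methods differed by source, with transient luciferase assays in mammalian cell lines being common.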
# UniProt Q8VG49 = molecular target: T2, UniProt Q8VG49
# T2 sequence (whole entry): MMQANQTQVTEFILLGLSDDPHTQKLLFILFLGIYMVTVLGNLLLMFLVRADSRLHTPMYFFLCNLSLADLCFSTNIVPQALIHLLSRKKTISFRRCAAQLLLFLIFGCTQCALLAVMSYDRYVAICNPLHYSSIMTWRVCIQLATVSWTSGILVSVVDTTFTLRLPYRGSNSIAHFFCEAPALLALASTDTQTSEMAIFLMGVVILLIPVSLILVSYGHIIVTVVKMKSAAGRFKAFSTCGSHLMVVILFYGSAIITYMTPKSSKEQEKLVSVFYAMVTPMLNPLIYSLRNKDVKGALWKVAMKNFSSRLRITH
# In short: as §1
# UniProt Q8VG53 = molecular target: T3, UniProt Q8VG53
# T3 sequence (whole entry): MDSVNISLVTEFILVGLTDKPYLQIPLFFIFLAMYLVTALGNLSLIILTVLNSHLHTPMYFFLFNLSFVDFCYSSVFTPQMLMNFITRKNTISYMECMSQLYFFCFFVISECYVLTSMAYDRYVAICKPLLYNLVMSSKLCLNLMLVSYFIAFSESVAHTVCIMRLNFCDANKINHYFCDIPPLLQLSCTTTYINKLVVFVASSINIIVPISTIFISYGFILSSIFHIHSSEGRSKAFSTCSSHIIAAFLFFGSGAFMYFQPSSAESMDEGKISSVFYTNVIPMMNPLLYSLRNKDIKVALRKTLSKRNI
# In short: as §1
# UniProt Q8VG64 = molecular target: T4, UniProt Q8VG64
# T4 sequence (whole entry): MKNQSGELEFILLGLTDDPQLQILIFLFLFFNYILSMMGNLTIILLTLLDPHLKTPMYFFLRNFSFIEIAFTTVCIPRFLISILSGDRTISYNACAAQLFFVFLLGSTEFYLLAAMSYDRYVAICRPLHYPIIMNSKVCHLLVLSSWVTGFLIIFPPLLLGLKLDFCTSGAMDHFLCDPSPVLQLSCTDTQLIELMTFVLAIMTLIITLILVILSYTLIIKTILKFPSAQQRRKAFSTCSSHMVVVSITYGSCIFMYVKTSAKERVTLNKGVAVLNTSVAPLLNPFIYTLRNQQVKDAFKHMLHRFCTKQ
# In short: as §1
# UniProt Q8VG77 = molecular target: T5, UniProt Q8VG77
# T5 sequence (whole entry): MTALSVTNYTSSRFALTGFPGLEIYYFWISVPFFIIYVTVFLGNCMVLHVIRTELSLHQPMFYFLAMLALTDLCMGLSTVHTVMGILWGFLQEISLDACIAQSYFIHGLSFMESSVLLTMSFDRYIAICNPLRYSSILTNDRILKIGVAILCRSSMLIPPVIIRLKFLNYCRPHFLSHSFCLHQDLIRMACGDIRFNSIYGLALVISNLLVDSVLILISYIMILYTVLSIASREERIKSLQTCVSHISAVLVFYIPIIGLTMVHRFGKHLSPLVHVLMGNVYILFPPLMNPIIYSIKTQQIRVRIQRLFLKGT
# In short: as §1
# UniProt Q8VG96 = molecular target: T6, UniProt Q8VG96
# T6 sequence (whole entry): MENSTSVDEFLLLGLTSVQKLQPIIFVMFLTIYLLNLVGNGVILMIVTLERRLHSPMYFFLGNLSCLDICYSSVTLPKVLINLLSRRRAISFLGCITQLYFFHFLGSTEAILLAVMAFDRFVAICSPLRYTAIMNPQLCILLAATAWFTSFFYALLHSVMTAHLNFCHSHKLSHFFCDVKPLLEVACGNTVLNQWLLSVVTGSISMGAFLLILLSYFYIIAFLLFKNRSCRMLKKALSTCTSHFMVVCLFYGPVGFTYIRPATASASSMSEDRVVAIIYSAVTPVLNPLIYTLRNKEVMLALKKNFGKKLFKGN
# In short: as §1
# UniProt Q8VGB9 = molecular target: T7, UniProt Q8VGB9
# T7 sequence (whole entry): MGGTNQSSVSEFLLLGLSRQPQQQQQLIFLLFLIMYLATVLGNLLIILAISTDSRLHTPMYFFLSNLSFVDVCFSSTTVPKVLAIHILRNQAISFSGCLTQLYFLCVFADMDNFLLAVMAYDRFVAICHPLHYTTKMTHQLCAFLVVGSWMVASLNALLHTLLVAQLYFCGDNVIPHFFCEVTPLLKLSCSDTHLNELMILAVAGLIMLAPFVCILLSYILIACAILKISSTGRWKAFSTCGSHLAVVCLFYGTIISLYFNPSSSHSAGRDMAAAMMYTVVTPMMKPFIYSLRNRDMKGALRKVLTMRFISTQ
# In short: as §1
# UniProt Q8VG28 = molecular target: UniProt Q8VG28
# In short: as §1
# 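Further: active if original authors judged signal statistically different from baseline.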
# UniProt Q8VG28, sequence (Q8VG28 as listed by the source): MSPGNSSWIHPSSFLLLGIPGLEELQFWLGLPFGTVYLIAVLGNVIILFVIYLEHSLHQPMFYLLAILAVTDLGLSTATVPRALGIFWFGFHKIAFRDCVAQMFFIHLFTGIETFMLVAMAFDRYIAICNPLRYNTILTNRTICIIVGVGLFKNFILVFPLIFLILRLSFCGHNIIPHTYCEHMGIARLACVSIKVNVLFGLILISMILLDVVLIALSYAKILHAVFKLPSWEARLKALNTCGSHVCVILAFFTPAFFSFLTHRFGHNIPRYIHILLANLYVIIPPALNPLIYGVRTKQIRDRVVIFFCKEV
SMILES,odorant receptor agonist call (UniProt Q8VG27),odorant receptor agonist call (UniProt Q8VG49),odorant receptor agonist call (UniProt Q8VG53),odorant receptor agonist call (UniProt Q8VG64),odorant receptor agonist call (UniProt Q8VG77),odorant receptor agonist call (UniProt Q8VG96),odorant receptor agonist call (UniProt Q8VGB9),odorant receptor agonist call (UniProt Q8VG28)
CCCCCCCCS,inactive,inactive,inactive,inactive,inactive,inactive,inactive,
CCCCCCCCC(=O)O,inactive,active,inactive,inactive,inactive,inactive,inactive,
CCCCC(=O)CC,inactive,inactive,inactive,inactive,inactive,inactive,inactive,
O=C(O)CCCCCBr,inactive,,inactive,inactive,,,inactive,inactive
CC(C)=CCCC(C)=CCO,inactive,inactive,inactive,inactive,inactive,inactive,inactive,
CCCCCCO,inactive,inactive,inactive,inactive,inactive,inactive,active,inactive
CCCCCCCCCCO,inactive,inactive,inactive,inactive,inactive,inactive,inactive,
CCCCCCCCCO,inactive,inactive,inactive,inactive,inactive,inactive,inactive,inactive
CCCCCCCCO,inactive,inactive,inactive,inactive,inactive,inactive,inactive,inactive
COc1cc(C(=O)O)ccc1O,active,inactive,inactive,inactive,inactive,inactive,inactive,
CCCCC(C)=O,inactive,inactive,inactive,inactive,inactive,inactive,active,
CCCCCCCC(C)=O,inactive,inactive,inactive,inactive,inactive,inactive,inactive,
O=C([O-])CCCCCCCC(=O)[O-].[H+].[H+],inactive,,inactive,inactive,,,inactive,inactive
CCCCCCC(C)=O,inactive,inactive,inactive,inactive,inactive,inactive,inactive,
CC(C)=CCCC(C)CCO (stereo not drawn),inactive,inactive,inactive,inactive,inactive,inactive,inactive,
CCC(=O)C(=O)CC,inactive,inactive,inactive,inactive,inactive,inactive,active,
C=CCOC(=O)CCCCCC,inactive,inactive,inactive,inactive,inactive,inactive,inactive,
CC(=O)OCC=C(C)C,inactive,inactive,inactive,inactive,inactive,inactive,inactive,
CC(=O)OCc1ccccc1,inactive,inactive,inactive,inactive,inactive,inactive,inactive,

SMILES,odorant receptor agonist call (UniProt Q8VG27),odorant receptor agonist call (UniProt Q8VG49),odorant receptor agonist call (UniProt Q8VG53),odorant receptor agonist call (UniProt Q8VG64),odorant receptor agonist call (UniProt Q8VG77),odorant receptor agonist call (UniProt Q8VG96),odorant receptor agonist call (UniProt Q8VGB9),odorant receptor agonist call (UniProt Q8VG28)
CCCCCCCO,inactive,inactive,inactive,inactive,inactive,inactive,inactive,inactive
O=C([O-])CCCCCCC(=O)[O-].[H+].[H+],inactive,,inactive,inactive,,,inactive,inactive
CCCCCC1=C(C)CCC1=O,inactive,inactive,inactive,inactive,inactive,inactive,inactive,
CCCCOC=O,inactive,inactive,inactive,inactive,inactive,inactive,inactive,
CC12CCC(CC1=O)C2(C)C (stereo not drawn),inactive,inactive,inactive,inactive,inactive,inactive,inactive,
CCCCC(=O)O,inactive,inactive,inactive,inactive,inactive,inactive,inactive,inactive
CCCCCCCCCC(=O)[O-].[H+],active,active,inactive,inactive,inactive,inactive,inactive,active
CCCCC=O,inactive,,inactive,inactive,,,inactive,inactive
CCCCCC=O,inactive,inactive,inactive,inactive,active,inactive,inactive,
CCCCCOC(=O)CCCCC,inactive,inactive,inactive,inactive,inactive,inactive,inactive,
CC(=O)Oc1ccccc1,inactive,inactive,inactive,inactive,inactive,active,inactive,
CCOC(=O)C(C)C,inactive,inactive,inactive,inactive,inactive,inactive,inactive,
O=C(c1ccccc1)c1ccccc1,inactive,inactive,inactive,inactive,inactive,inactive,inactive,
CCCCCC(=O)CC,inactive,inactive,inactive,inactive,inactive,inactive,inactive,
C=C(C)C1CCC(C)C(=O)C1 (stereo not drawn),inactive,inactive,inactive,inactive,inactive,inactive,inactive,
COC(OC)c1ccccc1,inactive,,inactive,inactive,,,inactive,
CC(C)=C1CCC(C)CC1=O (stereo not drawn),inactive,,inactive,inactive,,,inactive,
OCCc1ccccc1,inactive,,inactive,inactive,,,inactive,
